The target of data set [1] is T1, Peroxisome proliferator-activated receptor alpha (Homo sapiens) (UniProt Q07869).
T1 sequence (whole entry): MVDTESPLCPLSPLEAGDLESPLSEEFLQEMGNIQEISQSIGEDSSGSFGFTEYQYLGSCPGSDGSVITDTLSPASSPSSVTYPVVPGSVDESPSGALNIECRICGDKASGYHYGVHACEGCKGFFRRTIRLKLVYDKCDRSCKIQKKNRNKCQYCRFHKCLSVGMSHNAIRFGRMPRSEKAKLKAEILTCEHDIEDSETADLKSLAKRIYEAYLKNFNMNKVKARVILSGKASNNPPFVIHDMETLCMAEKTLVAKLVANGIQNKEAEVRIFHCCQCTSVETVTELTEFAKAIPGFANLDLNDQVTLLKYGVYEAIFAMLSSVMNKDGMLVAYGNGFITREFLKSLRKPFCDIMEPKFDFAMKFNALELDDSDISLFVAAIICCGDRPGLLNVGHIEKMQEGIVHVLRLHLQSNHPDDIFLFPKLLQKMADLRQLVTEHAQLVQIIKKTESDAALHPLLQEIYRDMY
In words: Transactivation of human GAL4-fused PPARalpha LBD expressed in African green monkey COS7 cells co-expressing 5Gal4 pGL3 TK Luc after overnight incubation by luciferase reporter gene assay relative to fenofibric acid. The data set is classed as cell-based. In a few lines:
(§1)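 Cell-based Gal-4 transactivation assay in COS-7 cells transfected with PPARα, PPARδ or PPARγ ligand-binding domain. EC50 and Emax were derived, with Emax as maximum activation in percent of control. EC50s are means of at least two independent experiments performed in triplicate.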
A general note: A reporter such as luciferase makes a cellular process visible.

Data set [2] addresses T2, Peroxisome proliferator-activated receptor delta (Homo sapiens) (UniProt Q03181).
T2 sequence (whole entry): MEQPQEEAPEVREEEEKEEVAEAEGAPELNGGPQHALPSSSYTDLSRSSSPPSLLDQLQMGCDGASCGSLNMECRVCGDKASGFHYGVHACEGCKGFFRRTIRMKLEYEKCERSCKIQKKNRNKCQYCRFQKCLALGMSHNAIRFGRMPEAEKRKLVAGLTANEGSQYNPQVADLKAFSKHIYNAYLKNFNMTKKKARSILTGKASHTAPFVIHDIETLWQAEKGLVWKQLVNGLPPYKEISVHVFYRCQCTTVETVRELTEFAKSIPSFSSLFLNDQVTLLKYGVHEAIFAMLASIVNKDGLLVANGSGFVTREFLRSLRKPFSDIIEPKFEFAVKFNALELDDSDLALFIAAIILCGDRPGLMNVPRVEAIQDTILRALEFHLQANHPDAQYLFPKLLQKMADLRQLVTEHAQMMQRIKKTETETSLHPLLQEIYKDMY
Nature of the data set: Transactivation of human GAL4-fused PPARdelta LBD expressed in African green monkey COS7 cells co-expressing 5Gal4 pGL3 TK Luc after overnight incubation by luciferase reporter gene assay relative to GW501516. The data set is classed as cell-based. In a few lines: as §1

Data set [3] deals with T3, Peroxisome proliferator-activated receptor gamma (Homo sapiens, UniProt P37231).
T3 sequence (P37231 whole entry): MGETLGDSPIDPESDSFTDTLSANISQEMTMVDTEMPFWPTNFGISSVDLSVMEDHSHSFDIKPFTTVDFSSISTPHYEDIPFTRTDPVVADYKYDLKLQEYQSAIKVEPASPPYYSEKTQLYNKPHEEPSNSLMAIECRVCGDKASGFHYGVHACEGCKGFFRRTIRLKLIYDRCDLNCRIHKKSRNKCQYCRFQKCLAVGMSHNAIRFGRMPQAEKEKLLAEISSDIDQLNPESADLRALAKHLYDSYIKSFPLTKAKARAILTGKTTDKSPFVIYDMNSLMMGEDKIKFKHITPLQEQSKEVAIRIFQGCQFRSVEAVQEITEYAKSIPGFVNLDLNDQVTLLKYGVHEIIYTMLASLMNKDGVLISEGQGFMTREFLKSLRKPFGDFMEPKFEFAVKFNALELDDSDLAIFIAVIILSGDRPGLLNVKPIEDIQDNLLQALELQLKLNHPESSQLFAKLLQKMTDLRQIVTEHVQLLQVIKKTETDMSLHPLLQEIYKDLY
Nature of the data set: Transactivation of human GAL4-fused PPARgamma LBD expressed in African green monkey COS7 cells co-expressing 5Gal4 pGL3 TK Luc after overnight incubation by luciferase reporter gene assay. The data set is classed as cell-based. The method, boiled down:
as §1

For data set [4], the target named is T4, Peroxisome proliferator-activated receptor gamma (Homo sapiens) (UniProt P37231).
T4 sequence (whole entry): T3 sequence (P37231 whole entry)
Nature of the data set: Transactivation of human GAL4-fused PPARgamma LBD expressed in African green monkey COS7 cells co-expressing 5Gal4 pGL3 TK Luc after overnight incubation by luciferase reporter gene assay relative to rosiglitazone. The data set is classed as cell-based. In a few lines: as §1

Data set [5] can be described thus: Apparent permeability from apical to basolateral side in human Caco2 cells at 10 uM after 2 hrs by LC-MS/MS analysis. In kind it is ADME, cell-based, Caco-2. For orientation: Passage across Caco-2 layers is used to estimate intestinal permeability.
A short description of data set [6]: Apparent permeability from basolateral to apical side in human Caco2 cells at 10 uM after 2 hrs by LC-MS/MS analysis. The data set is classed as ADME, cell-based, Caco-2.
The nature of data set [7]: Efflux ratio of apparent permeability in human Caco2 cells at 10 uM after 2 hrs by LC-MS/MS analysis. In kind it is ADME, cell-based, Caco-2.
Data set [8] is described as follows: Aqueous solubility in fasted state simulated intestinal fluid. In kind it is physicochemical.
Data set [9] concerns the target T1, Peroxisome proliferator-activated receptor alpha (Homo sapiens). Nature of the data set: Transactivation of PPARalpha in human HuH7 cells assessed increase in [14C]oleate beta-oxidation at 1 uM preincubated for 48 hrs followed by [14C]oleate addition during last 2 hrs of incubation period relative to control. The data set is classed as cell-based. In a few lines: (§2)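 Fatty acid beta-oxidation was used as the functional read-out. PPARα activity was tested in human hepatoma HuH7 cells and PPARδ activity in mouse myoblast C2C12 cells, at 1, 3, 10 and 30 µM. Values are % beta-oxidation, mean of at least 2 independent experiments run in triplicate, with single-experiment values flagged.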

Data set [10] has the same target. Nature of the data set: Transactivation of PPARalpha in human HuH7 cells assessed increase in [14C]oleate beta-oxidation at 30 uM preincubated for 48 hrs followed by [14C]oleate addition during last 2 hrs of incubation period relative to control. The data set is classed as cell-based. The method, boiled down:
as §2

The nature of data set [11]: Cmax in C57Bl6 mouse at 10 mg/kg, po administered as single oral dose. The following applies: in vivo. In kind it is ADME, organism-based. The method, boiled down: (§3)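 Single oral dose of 10 mg/kg in methyl cellulose vehicle given to C57Bl6 mice. Plasma was sampled over a 24 h period. […]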
A short description of data set [12]: AUC (infinity) in C57Bl6 mouse at 10 mg/kg, po administered as single oral dose. The conditions noted are these: in vivo. In kind it is ADME, organism-based. In a few lines: as §3

In brackets after ≈: the same amount, converted by molar mass.

`O=C(O)CCCc1cc2cc(Cl)ccc2n1S(=O)(=O)c1ccc2ncsc2c1` [LANIFIBRANOR]: the results for the Emax in data set [1], in data set [2] and in data set [4] were 106%, 105% and 79%, respectively. In addition, the midpoint of the response in [3], the EC50, lay at 206 nM. In addition, the Papp (commonly the rate of passage across a membrane or cell layer, normalised by area and donor concentration) amounted to 24 ×10⁻⁶ cm/s in data set [5] (caco-2, 2 h, 10 µM) and 0.2 ×10⁻⁶ cm/s in data set [6] (caco-2, 2 h, 10 µM). Moreover, the Ratio in [7] (caco-2, 2 h, 10 µM) was found to be 0.1. Also, in data set [8], the concentration in solution (solubility) was 8.7 µM (≈ 3.78 µg/mL). Also, the Activity stood at 44% in [9] and 120% in data set [10]. Besides, the Cmax (usually the maximum level reached in the sampled fluid or tissue) in data set [11] is 10700 ng/mL. In data set [12], the AUC(0-inf) (in general, the area under the concentration-time curve extrapolated to infinity) was found to be 29400 ng·h/mL.
With `O=C(O)CCc1cc2cc(Cl)ccc2n1S(=O)(=O)c1ccccc1`, the Emax in data set [1] is 101%; in data set [2] it was 56%; in data set [4], 43%. Further, the EC50 (usually the concentration needed to bring the measured effect to its halfway point) in data set [3] came to 1560 nM. Besides, in [5] (Caco-2), the Papp A→B (in general, the apparent permeability from the apical to the basolateral side of a cell layer) at 2 h, 10 µM is 61 ×10⁻⁶ cm/s. Also, the Papp B→A (commonly the apparent permeability from the basolateral to the apical side of a cell layer) at 2 h, 10 µM in [6] (Caco-2) was 14.4 ×10⁻⁶ cm/s. Further, the efflux ratio (commonly the permeability from basolateral to apical divided by that in the opposite direction, in the common usage) at 2 h, 10 µM in data set [7] (Caco-2) worked out at 0.2. The solubility (usually the dissolved amount per volume that the medium holds) in [8] was 9 µM (≈ 3.27 µg/mL). Moreover, the Activity came out at 5% in data set [9] and 96% in data set [10]. The molecule further gave a Cmax in [11] of 14600 ng/mL. The AUC(0-inf) in data set [12] is 37300 ng·h/mL.

The values above are taken from ChEMBL document CHEMBL4020830, “Design, Synthesis, and Evaluation of a Novel Series of Indole Sulfonamide Peroxisome Proliferator Activated Receptor (PPAR) α/γ/δ Triple Activators: Discovery of Lanifibranor, a New Antifibrotic Clinical Candidate” (J Med Chem, 2018).
